Screening results from PubChem.
In the library only some 2.5% were active in any assay of this set; here they are far more common.
TRPC6 inhibitor – blocks the mouse TRPC6 cation channel. B-score at 10 µM. HEK293-TRPC6, membrane potential dye, ACh-evoked depolarization; stronger effect = lower value. 310,000 compounds, 1.1% hits. Q61143;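 active = B-score under library mean minus 3 SD, initial fluorescence not abnormally high, positive integrated signal ratio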;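 note: B-score derived from integrated fluorescence ratio over the kinetic read; more negative B-score means stronger inhibition of depolarization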
TRPC6 activator – activates the mouse TRPC6 cation channel; HEK293-TRPC6 membrane potential dye fluorescence; stronger effect = higher value; B-score at 10 µM; 310,000 compounds, 0.13% hits; AID 2550;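 active = B-score of the integrated fluorescence ratio above library mean plus 3 SD, and starting fluorescence ratio within library mean plus 5 SD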;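 note: higher score means more depolarization so channel activation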
TRPC4 block – TRPC4 (mouse) channel inhibition. Q9QUQ5. HEK293 TRPC4beta/mu-opioid, DAMGO-evoked Fluo4 calcium flux; stronger effect = lower value. B-score at 10 µM. 300,000 compounds, 0.39% hits. AID 2247;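 active = B-score over 3 SD under the library average, no early fluorescence shift, positive overall ratio signal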
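Assay system: HEK293 cells with stable TRPC4beta plus mu-opioid receptor expression. Dosing: single dose. Measured by: Fluo4 Ca2+ flux fluorescence. Also added: DAMGO in two steps, submaximal then maximal. Read-out: B score from integrated Fluo4 fluorescence ratio.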
Platelet DG rel – platelet dense granule release activity. human platelet-rich plasma, SFLLRN dense granule ATP release, luminescence. inhibition, %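 (compounds screened at 7.5 µM in platelet-rich plasma)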. 300,000 compounds, 0.22% hits;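 active = mean replicate score, as percent of positive control, at or above 50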
TRPC4 agonist – TRPC4 (mouse) channel activation | HEK293 TRPC4beta/mu-opioid, Fluo4 calcium fluorescence; stronger effect = higher value | B-score at 10 µM | 310,000 compounds, 0.49% hits;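 active = B-score above 5 SD of library B-scores, and initial fluorescence ratio not above library mean plus 5 SD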;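 note: positive B-score marks a calcium rise read as TRPC4 activation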
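Material: HEK293 stable line with TRPC4beta plus mu-opioid receptor; technique: Fluo4 calcium-sensitive dye fluorescence, kinetic, 1 Hz baseline; timing: Fluo4 dye loading 45 min at room temperature, 110 s recording; controls: assay buffer as low control, maximal DAMGO as high control; read-out: integrated baseline-normalised fluorescence ratio, converted to per-well B score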
TRPC4 PAM – allosteric potentiators of mouse TRPC4 channel | Q9QUQ5 | HEK293 TRPC4beta/mu-opioid, DAMGO EC20, Fluo-4 Ca2+ flux; stronger effect = higher value | B-score at 10 µM | 310,000 compounds, 0.42% hits | AID 2227;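 active = B-score of calcium response area above 5 SD of library B-scores, with initial fluorescence ratio within 5 SD of library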;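 note: B-score of integrated fluorescence ratio over time as area under calcium response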
TRPC4 sel inh 2 – mouse TRPC4 off-target activity of TRPC6 inhibitors, second screen; shares compounds with TRPC6 inhibitor; inhibition, % at 10 µM; 920 compounds, 42% hits; HEK293 TRPC4/MOR, membrane potential dye fluorescence; channel activated by saturating DAMGO dose; AID 2776;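 active = compounds whose fluorescence signal differed from control wells by over 3 SD, either direction, in both duplicate plates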
TRPC4 spec – selectivity of TRPC6 inhibitors: effect on mouse TRPC4; shares compounds with TRPC6 inhibitor; HEK293 TRPC4/mu-opioid, membrane potential fluorescence; activity change, negative = inhibition, % at 10 µM; 920 compounds, 61% hits; AID 2777;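 active = rise or fall in signal beyond 3 SD of buffer-only wells in both replicate plates, either sign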;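 note: integrated kinetic ratio of fluorescence range over baseline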
HEK293 MPD ctr 2-1 – second check of TRPC6 inhibitor effects in parental HEK293 cells; shares compounds with TRPC6 inhibitor; AID 2779; parental HEK293 membrane potential dye fluorescence; maximal acetylcholine challenge after compound addition; 920 compounds, 31% hits; signal change vs control, % at 10 µM;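 active = membrane potential signal moving either way by over 3 SD of the maximum-effect control, in both duplicate plates, meaning non-specific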
HEK293 MPD ctr-1 – counter-screen for TRPC6 inhibitors: effect in parental HEK293 cells; shares compounds with TRPC6 inhibitor; parental HEK293 membrane potential dye fluorescence; membrane potential signal change, % at 10 µM; 920 compounds, 60% hits; AID 2780;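 active = membrane potential signal shifting up or down by more than 3 SD of buffer-only wells, on both duplicate plates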
HEK293 MPD ctr-2 – checks TRPC6 modulator effects in parental HEK293 cells. membrane potential signal change, % at 10 µM. shares compounds with TRPC6 inhibitor. membrane potential dye fluorescence. 2,400 compounds, 51% hits. AID 488924;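 active = membrane potential signal moves up or down beyond 5 SD from buffer-only wells, on both duplicate plates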
HEK293 MPD ctr 2-2 – parental HEK293 nonspecific activity of TRPC6 modulators, second screen; membrane potential dye fluorescence; after compound, maximal acetylcholine stimulation; inhibition, % at 10 µM; shares compounds with TRPC6 inhibitor; 2,400 compounds, 14% hits;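 active = membrane potential signal drops by more than 5 SD from the mean control signal, in both duplicate plates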;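 note: plate controls were acetylcholine ECmax control wells for no effect and buffer only wells for full effect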
TRPC4/MOR mod – selectivity of TRPC6 modulators against mouse TRPC4; shares compounds with TRPC6 inhibitor; HEK293 TRPC4/mu-opioid, membrane potential fluorescence; percent change from control (negative = decrease, positive = increase), % at 10 µM; 2,400 compounds, 69% hits;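 active = membrane potential signal moved up or down beyond 5 SD of buffer control wells, in both duplicate plates, actives on both sides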;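 note: plate controls were assay buffer wells for no effect and DAMGO maximal-effect wells for full effect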
TRPC4 ctr inh 2 – mouse TRPC4 off-target activity of TRPC6 modulators, second screen. HEK293 TRPC4/mu-opioid, membrane potential dye fluorescence; stimulated with maximal-effect DAMGO. shares compounds with TRPC6 inhibitor. inhibition, % at 10 µM. 2,400 compounds, 55% hits. AID 488928;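 active = drop in membrane potential signal beyond 5 SD of the control wells in both duplicate plates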;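 note: TRPC4 counter screen for TRPC6 hits run under conditions tuned for TRPC6 not TRPC4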
TRPC6 block conf – mouse TRPC6 inhibitor confirmation. shares compounds with TRPC6 inhibitor. HEK293-TRPC6, membrane potential dye, ACh-evoked depolarization. inhibition, % at 10 µM. 3,300 compounds, 43% hits;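 active = fluorescence ratio falls more than 5 SD below the full-stimulation control mean, in both duplicate runs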;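 note: integrated fluorescence ratio of peak minus minimum over baseline after agonist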
TRPC6 act conf – mouse TRPC6 activator confirmation. HEK293-TRPC6 membrane potential dye fluorescence, FDSS. 2,800 compounds, 11% hits. shares compounds with TRPC6 inhibitor. activation, % at 10 µM. AID 488961;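 active = ratio signal rise beyond 5 SD above unstimulated control wells' mean, seen in both duplicate runs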;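 note: plate controls were buffer EC0 wells for no effect and acetylcholine ECmax response for full effect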
Active calls of the source: *; i = inactive; / = no result given.

SMILES	TRPC6 inhibitor	TRPC6 activator	TRPC4 block	Platelet DG rel	TRPC4 agonist	TRPC4 PAM	TRPC6 block conf	TRPC6 act conf	others
Cc1cccc(OCC(=O)Nc2ccccc2N2CCN(C)CC2)c1	i	i	i	17	i	i	/	/
CCc1nc(Nc2ccncc2)c2oc3ccccc3c2n1	-5.7*	i	i	1	i	i	i	i	HEK293 MPD ctr-2=i;HEK293 MPD ctr 2-2=76%*;TRPC4/MOR mod=-8.0%*;TRPC4 ctr inh 2=i
Cc1c(C)n(CCc2ccccc2)c2ncnc(NCCCN(C)C)c12	-6.3*	i	i	-7	i	i	58%*	i	HEK293 MPD ctr-2=-70%*;HEK293 MPD ctr 2-2=i;TRPC4/MOR mod=-22%*;TRPC4 ctr inh 2=58%*
O=C1C(Cl)=C(N2CCN(Cc3ccccc3)CC2)C(=O)N1Cc1ccccc1	i	i	i	-1	i	i	/	/
CC1(c2ccccc2)NC(=O)N(CC(=O)Nc2ccc3c(c2)OCO3)C1=O (configuration not stated)	i	i	i	8	i	i	/	/
c1ccc2c(CC3=NCCN3)cccc2c1	i	i	i	5	i	i	/	/
O=C(CN1CCC(O)(c2ccccc2F)CC1)NCCc1c[nH]c2ccccc12	i	i	i	-6	i	i	/	/
COC(c1ccccc1)c1nnc(CCC(=O)N(C)Cc2cccc(-n3cccn3)c2)o1 (configuration not stated)	i	16*	i	1	i	i	i	i	HEK293 MPD ctr-2=i;HEK293 MPD ctr 2-2=i;TRPC4/MOR mod=8.5%*;TRPC4 ctr inh 2=i
Cc1ccc(S(N)(=O)=O)cc1NC(=O)C(c1ccccc1)c1ccccc1	i	i	i	0	i	i	/	/
CCOC(=O)C1CCN(c2cc(C)nc3ccc(OC)cc23)CC1	-8.9*	i	i	-15	i	i	86%*	i	HEK293 MPD ctr-2=-236%*;HEK293 MPD ctr 2-2=85%*;TRPC4/MOR mod=-36%*;TRPC4 ctr inh 2=70%*
COC(=O)CCC(=O)OC1(C)C(=O)C=C2C=C(C3CC3)N(CCc3c[nH]c4ccccc34)C=C2C1=O (configuration not stated)	-7.2*	i	i	10	i	i	i	i	TRPC4 sel inh 2=i;TRPC4 spec=i;HEK293 MPD ctr 2-1=i;HEK293 MPD ctr-1=i
C/C(N)=C(/C#N)C(=O)COC(=O)C(NS(=O)(=O)c1ccc(Cl)cc1)C(C)O (configuration not stated)	-5.4*	i	i	3	i	i	i	i	HEK293 MPD ctr-2=i;HEK293 MPD ctr 2-2=i;TRPC4/MOR mod=i;TRPC4 ctr inh 2=i
O=C(NCCNC(=O)c1cccc(O)c1)c1cccc(O)c1	i	i	i	-4	i	i	/	/
CCCn1c(SCC(=O)NC2CCCCC2)nnc1-c1ccco1	i	i	i	3	i	i	/	/
